Measured values taken from ChEMBL document CHEMBL4354825, “Design and Synthesis of Basic Selective Estrogen Receptor Degraders for Endocrine Therapy Resistant Breast Cancer” (J Med Chem, 2019).
The source made the active and inactive calls. No cut-off for these calls is given here.

Tests used:
T47D [1] = assay: Cytotoxicity against human T47D 3D spheroid cells harboring D538G mutant assessed as reduction in tumor cell viability at 10 nM incubated for 14 days by celltiter-glo 3D cell viability assay
T47D [2] = assay: Cytotoxicity against human T47D 3D spheroid cells harboring Y537S mutant assessed as reduction in tumor cell viability at 10 nM incubated for 14 days by celltiter-glo 3D cell viability assay
T47D [3] = assay: Cytotoxicity against human T47D 3D spheroid cells assessed as reduction in tumor cell viability at 10 nM incubated for 14 days by celltiter-glo 3D cell viability assay
Rattus norvegicus [4] = assay: Induction of uterotrophic activity in Sprague-Dawley rat assessed as increase in uterine weight at 10 mg/kg, po administered for 3 days and measured after 24 hrs of last dosing by hematoxylin eosin staining based imaging analysis; type: functional, organism-based
How it was run: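 Female Sprague-Dawley rats were dosed from day 19 of age once daily for 3 days: 10 mg/kg p.o. in 2% Tween 80/0.5% methylcellulose. EE2 (0.1 mg/kg p.o., peanut oil) was the positive control. Uteri were excised and weighed 24 h after the last dose; one half was fixed in 4% paraformaldehyde for H&E histology.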

Estrogen receptor [5] = molecular target: T1, Estrogen receptor (Homo sapiens, UniProt P03372); assay: Inhibition of ERalpha in human MCF7:WS8 cells assessed as increase in degradation of ERalpha incubated for 24 hrs by In-Cell Western assay; type: cell-based
T1 sequence (P03372 whole entry): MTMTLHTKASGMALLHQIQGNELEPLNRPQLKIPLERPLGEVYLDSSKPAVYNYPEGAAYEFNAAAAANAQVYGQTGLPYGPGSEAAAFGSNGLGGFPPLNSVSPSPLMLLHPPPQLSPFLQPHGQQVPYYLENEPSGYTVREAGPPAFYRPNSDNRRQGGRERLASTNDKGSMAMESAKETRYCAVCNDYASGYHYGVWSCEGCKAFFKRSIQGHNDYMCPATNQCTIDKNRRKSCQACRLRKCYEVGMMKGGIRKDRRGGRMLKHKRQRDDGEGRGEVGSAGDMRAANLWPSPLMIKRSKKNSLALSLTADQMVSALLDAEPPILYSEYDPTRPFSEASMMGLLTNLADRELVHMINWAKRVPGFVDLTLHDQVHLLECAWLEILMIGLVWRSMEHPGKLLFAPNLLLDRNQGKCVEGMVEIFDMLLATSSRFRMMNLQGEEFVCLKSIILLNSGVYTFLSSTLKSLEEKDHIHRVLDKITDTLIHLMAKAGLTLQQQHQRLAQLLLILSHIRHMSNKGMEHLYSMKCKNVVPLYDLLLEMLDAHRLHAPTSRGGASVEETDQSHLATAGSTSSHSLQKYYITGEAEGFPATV
How it was run: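 MCF7:WS8 cells were estrogen-stripped for 2 days and plated at 2.5 × 10^4 per well. ERα was detected by in-cell western (H10 antibody), with signal normalized to CellTag 700.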

[6] = (§1) Antiproliferative activity against human MCF7:5C cells assessed as reduction in cell viability incubated for 7 days by Hoechst 33258 dye based assay relative to control; type: functional; settings: 168 h
How it was run: (§2)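 Cells were seeded at 5000 per well; MCF7:WS8 had been estrogen-stripped for 2 days first. Compounds were serially diluted in DMSO, with 0.01% DMSO as vehicle. The medium was removed on day 5 (MCF7:WS8) or day 7 (MCF7:5C), and cells were lysed by freezing at −80 °C overnight. DNA was measured by Hoechst 33258 fluorescence. Maximum efficacy was normalized to vehicle (0%) and no cells (100%); at least three biological replicates.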

[7] = Plasma concentration in C57BL/6 mouse at 100 mg/kg, po measured after 2 hrs by LC/MS-MS analysis; type: ADME, organism-based
How it was run: (§3)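 PK screen in female C57BL/6 mice (N = 3 per time point). Dosed by gavage at 100 mg/kg in HPβD/PEG-400. Plasma and brain were taken from perfused mice at 30 and 120 min. Quantified by LC-MS/MS in MRM mode, with standard curves in each matrix and a common internal standard. Values are mean and s.d.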

Estrogen receptor [8] = molecular target: T1, Estrogen receptor; assay: Antagonist activity at ERalpha in human MCF7:WS8 cells incubated for 18 hrs by dual luciferase reporter gene assay relative to control; type: cell-based
How it was run: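 MCF7:WS8 cells were estrogen-deprived for 3 days (phenol red-free RPMI, stripped FBS), then plated and grown 24 h. They were co-transfected for 6 h with a 3×vitellogenin ERE-firefly luciferase plasmid and a pRL-TK Renilla plasmid. Compounds were given in competition with 1 nM E2 for 18 h, then dual luciferase was read.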

[9] = Drug concentration in C57BL/6 mouse brain at 100 mg/kg, po measured after 2 hrs by LC/MS-MS analysis; type: ADME, organism-based; settings: read-out: Drug uptake
How it was run: as §3

[10] = Antiproliferative activity against human MCF7:WS8 cells assessed as reduction in cell viability incubated for 5 days by Hoechst 33258 dye based assay; type: functional; settings: MCF7:WS8, 120 h
How it was run: as §2

[11] = molecular target: T2, Estrogen receptor (Homo sapiens) (UniProt P03372); assay: Inhibition of ERalpha in human MCF7:WS8 cells assessed as increase in degradation of ERalpha incubated for 24 hrs by In-Cell Western assay relative to control; type: cell-based
T2 sequence (whole entry): T1 sequence (P03372 whole entry)
How it was run: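 MCF7:WS8 cells were estrogen-stripped for 2 days and plated at 2.5 × 10^4 per well. After 48 h they were treated for 24 h. ERα was detected by in-cell western (H10 antibody), with signal normalized to CellTag 700.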

cells = settings: Homo sapiens, MCF7:5C, 168 h, read-out: pIC50 (converted)
Homo sapiens [12] = species: Homo sapiens; assay: Cytotoxicity against human MCF7:WS8 3D spheroid cells assessed as reduction in tumor spheroid size at 10 nM incubated for 14 days
[13] = Antiproliferative activity against human MCF7:WS8 cells assessed as reduction in cell viability incubated for 5 days by Hoechst 33258 dye based assay relative to control; type: functional; settings: MCF7:WS8, 120 h
How it was run: as §2

[14] = Drug concentration in C57BL/6 mouse brain at 100 mg/kg, po measured after 0.5 hrs by LC/MS-MS analysis; type: ADME, organism-based; settings: read-out: Drug uptake
How it was run: as §3

Homo sapiens [15] = species: Homo sapiens; assay: Cytotoxicity against human MCF7:WS8 3D spheroid cells assessed as reduction in tumor cell viability at 10 nM incubated for 14 days by celltiter-glo 3D cell viability assay
[16] = Plasma concentration in C57BL/6 mouse at 100 mg/kg, po measured after 0.5 hrs by LC/MS-MS analysis; type: ADME, organism-based
How it was run: as §3

MCF7:TAM1 [17] = assay: Cytotoxicity against human MCF7:TAM1 3D spheroid cells assessed as reduction in tumor cell viability at 10 nM incubated for 14 days by celltiter-glo 3D cell viability assay
Mus musculus [18] = assay: In vivo degradation of ERalpha in C57BL/6 mouse at 50 mg/kg, po measured after 7 hrs by Western blot analysis; type: functional, organism-based
How it was run: (§4)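 Female C57BL/6J mice aged 9–12 weeks were dosed at 50 mg/kg p.o. in PEG 400/10% HPCD (1:9 v/v). Regimens were a single dose with sacrifice at 5 h, or 3 daily doses with sacrifice 5 h (n = 5) or 7 h (n = 6) after the last dose. Ovaries and uterus were homogenized, 20 μg protein was run by SDS-PAGE, and the blot was probed for ERα and normalized to β-actin.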

[19] = molecular target: T2, Estrogen receptor (Homo sapiens); assay: Induction of degradation of ERalpha in human MCF7:WS8 cells at 100 nM in presence of MG-132 incubated for 24 hrs by Western blot analysis; type: cell-based
Mus musculus [20] = assay: In vivo degradation of ERalpha in C57BL/6 mouse at 50 mg/kg, po administered for 3 days and measured on day 3 by Western blot analysis; type: functional, organism-based
How it was run: as §4

Homo sapiens [21] = species: Homo sapiens; assay: as §1; type: functional
How it was run: as §2

[22] = Plasma concentration in C57BL/6 mouse at 5 mg, sc measured after 2 hrs by LC/MS-MS analysis; type: ADME, organism-based
How it was run: (§5)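 PK screen in female C57BL/6 mice (N = 3 per time point) given 5 mg s.c. single dose; mice perfused, plasma and brain collected postmortem at 0.5 and 2 h; analyte quantified by LC-MS/MS in MRM mode against standard curves prepared in the matching matrix with a common internal standard; mean and s.d. reported.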

Rattus norvegicus [23] = assay: Induction of uterotrophic activity in Sprague-Dawley rat assessed as increase in uterine weight at 2 mg/kg, sc administered for 3 days and measured after 24 hrs of last dosing by hematoxylin eosin staining based imaging analysis; type: functional, organism-based
How it was run: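 Female Sprague Dawley rats, 12 days old, were housed with foster dams (6 per dam) and acclimated for one week. From day 19 they received 3 daily doses of 2 mg/kg s.c. in peanut oil. Animals were killed 24 h after the last dose, and uteri were excised, trimmed of fat and mesentery, and weighed. Half of each uterus was fixed in 4% paraformaldehyde, paraffin embedded and stained with H&E.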

[24] = Drug concentration in C57BL/6 mouse brain at 5 mg, sc measured after 0.5 hrs by LC/MS-MS analysis; type: ADME, organism-based; settings: read-out: Drug uptake
How it was run: as §5

[25] = Drug concentration in C57BL/6 mouse brain at 5 mg, sc measured after 2 hrs by LC/MS-MS analysis; type: ADME, organism-based; settings: read-out: Drug uptake
How it was run: as §5

MCF7:TAM1 [26] = assay: Antitumor activity against human MCF7:TAM1 cells xenografted in athymic nude mouse assessed as tumor regression at 5 mg, sc measured after 4 weeks; type: functional, organism-based
How it was run: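 Ovariectomized athymic female nude mice, 4–6 weeks old, carrying MCF7:TAM1 tumours established in the mammary fat pad, with E2 supplied from 1.0 cm silastic capsules implanted s.c. Dosing was 5 mg/week s.c. in sesame oil. Tumour cross-sectional area was measured weekly with calipers as (length/2)×(width/2)×π, and mean area was plotted against time in weeks.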

[27] = Plasma concentration in C57BL/6 mouse at 5 mg, sc measured after 0.5 hrs by LC/MS-MS analysis; type: ADME, organism-based
How it was run: as §5

## CC1=C(c2cccc(O)c2)[C@H](c2ccc(OCCN3CC(CF)C3)cc2)Oc2ccc(O)cc21
T47D [1]
  Activity: Active
T47D [2]
  Activity: Active
T47D [3]
  Activity: Active

## Cc1c(-c2ccc(O)cc2)n(Cc2ccc(OCCN3CCCCCC3)cc2)c2ccc(O)cc12
Rattus norvegicus [4]
  Activity: inactive

## Cc1cc(F)cc(C)c1C(=O)c1sc2cc(O)ccc2c1Oc1ccc(OCCN2CC(CF)C2)cc1
Estrogen receptor [5]
  IC50: 1.41 nM
[6]
  Emax: 47%
[7]
  concentration at 2 h: 659 nM
Estrogen receptor [8]
  IC50: 3.5 nM
[9]
  concentration at 2 h: 588 nM
[10]
  IC50: 0.468 nM
[11]
  Efficacy: 85%
cells
  IC50: 2.14 nM
Homo sapiens [12]
  Activity: Active
[13]
  Emax: 73%
[14]
  concentration at 0.5 h: 750 nM
Homo sapiens [15]
  Activity: Active
[16]
  concentration at 0.5 h: 786 nM
MCF7:TAM1 [17]
  Activity: Active

## Cc1cc(Cl)cc(C)c1C(=O)c1sc2cc(O)ccc2c1Oc1ccc(/C=C/C(=O)O)cc1
Mus musculus [18]
  Activity: Active
[19]
  Activity: Active
Mus musculus [20]
  Activity: Active

## Cc1ccccc1C(=O)c1sc2cc(O)ccc2c1Oc1ccc(OCCN2CCCCC2)cc1
Homo sapiens [21]
  Emax: inactive
[10]
  IC50: 0.407 nM
[13]
  Emax: 68%

## CC/C(=C(\c1ccc(O)cc1)c1ccc(OCCN(C)C)cc1)c1ccccc1
T47D [1]
  Activity: Active
T47D [2]
  Activity: Active
T47D [3]
  Activity: Active

## O=C(c1ccc(F)cc1)c1sc2cc(O)ccc2c1Oc1ccc(OCCN2CC(CF)C2)cc1
Estrogen receptor [5]
  IC50: 1.23 nM
[6]
  Emax: 46%
Estrogen receptor [8]
  IC50: 28 nM
[10]
  IC50: 1.02 nM
[11]
  Efficacy: 89%
cells
  IC50: 0.447 nM
Homo sapiens [12]
  Activity: Active
[13]
  Emax: 67%
Homo sapiens [15]
  Activity: Active

## Cc1cc(F)cc(C)c1C(=O)c1sc2cc(O)ccc2c1Oc1ccc(OCCN2CC[C@@H](CF)C2)cc1
Estrogen receptor [5]
  IC50: 5.89 nM
[6]
  Emax: 34%
[7]
  concentration at 2 h: 163 nM
Estrogen receptor [8]
  IC50: 12 nM
[9]
  concentration at 2 h: 276 nM
[10]
  IC50: 0.631 nM
[11]
  Efficacy: 84%
cells
  IC50: 1.07 nM
[13]
  Emax: 66%
[14]
  concentration at 0.5 h: 121 nM
[16]
  concentration at 0.5 h: 211 nM

## Cc1ccccc1C(=O)c1sc2cc(O)ccc2c1Oc1ccc(OC2CN(CCCF)C2)cc1
Estrogen receptor [5]
  IC50: 2.57 nM
[6]
  Emax: 59%
Estrogen receptor [8]
  IC50: 2.1 nM
[10]
  IC50: 0.145 nM
[11]
  Efficacy: 82%
cells
  IC50: 2.82 nM
Homo sapiens [12]
  Activity: Active
[13]
  Emax: 67%
Homo sapiens [15]
  Activity: Active

## CCNCCc1ccc(CN(CC)c2cc(OC)ccc2[C@@H]2CCc3cc(O)ccc3C2)cc1
[19]
  Activity: Active

## C[C@]12CC[C@@H]3c4ccc(O)cc4C[C@@H](CCCCCCCCC[S+]([O-])CCCC(F)(F)C(F)(F)F)[C@H]3[C@@H]1CC[C@@H]2O (stereo not given in full) [FULVESTRANT]
[6]
  Emax: 48%
T47D [1]
  Activity: Active
[22]
  concentration at 2 h: 301 nM
T47D [2]
  Activity: Active
Rattus norvegicus [23]
  Activity: inactive
[24]
  concentration at 0.5 h: 0.7 nM
[10]
  IC50: 0.603 nM
[25]
  concentration at 2 h: 47.4 nM
MCF7:TAM1 [26]
  Activity: Active
Homo sapiens [12]
  Activity: Active
[13]
  Emax: 66%
Homo sapiens [15]
  Activity: Active
T47D [3]
  Activity: Active
MCF7:TAM1 [17]
  Activity: Active
[27]
  concentration at 0.5 h: 31.2 nM

## O=C(c1ccc(OCCN2CCCCC2)cc1)c1c(-c2ccc(O)cc2)sc2cc(O)ccc12 [RALOXIFENE]
Homo sapiens [21]
  Emax: inactive
[10]
  IC50: 2.4 nM
[13]
  Emax: 69%
